Values joined by “and” are separate entries in the source; they are usually repeats but may differ in a detail not shown here. Equal values may be shown once.
Test system: U2OS
Experiment: Multiplex assay against U2OS
Assay type: toxicity, cell-based
Details: human
Method in brief: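 Imaging took place on a CQ1 microscope at 37°C and 5% CO2 once compound had been added to live cells stained at seeding with Hoechst33342, BioTracker Green Microtubule Cytoskeleton Dye, MitoTracker Red and Annexin V Alexa Fluor 680. CellPathfinder machine-learning gating classed cells as Hoechst high-intensity objects or normal cells, classed normal cells as having healthy, pyknosed or fragmented nuclei, and classed pyknosed cells as mitotic or apoptotic. Tubulin, mitochondrial-mass and membrane-permeability phenotypes are per cents of the healthy-nucleus cells.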

[1] = 12 h, 1 µM, compound concentration 1 uM
[2] = 12 h, 10 µM, compound concentration 10 uM
[3] = 24 h, 1 µM, compound concentration 1 uM
[4] = 24 h, 10 µM, compound concentration 10 uM
[5] = 48 h, 1 µM, compound concentration 1 uM
[6] = 48 h, 10 µM, compound concentration 10 uM

## O=C1CSC(=O)N1C(CCc1ccncc1)COc1ccc(-c2cccc([N+](=O)[O-])c2)cc1 (centres undefined)
[1]
  Population Apoptotic (%): 46.67% and 30.43%
  Population Fragmented Nuclei (%): 1.68% and 1.25%
  Population Healthy Nuclei (%): 91.11% and 84.38%
  Population Hoechst High Intensity Objects (%): 0% and 0.62%
  Population Membrane Permeable-Phenotype (%): 0.26% and 4.44%
  Population Mitochondria Different-Phenotype (%): 0.26% and 9.63%
  Population Mitotic Cells (%): 53.33% and 69.57%
  Population Normal (%): 100% and 99.38%
  Population Pyknosed Nuclei (%): 7.21% and 14.37%
  Population Tubulin-Different-Phenotype (%): 1.58% and 2.22%
  Total Cell Count: 416 and 161
[2]
  Population Apoptotic (%): 42.24% and 24.39%
  Population Fragmented Nuclei (%): 2.2% and 3.42%
  Population Healthy Nuclei (%): 69.51% and 68.49%
  Population Hoechst High Intensity Objects (%): 0.24% and 0%
  Population Membrane Permeable-Phenotype (%): 53.68% and 77%
  Population Mitochondria Different-Phenotype (%): 42.11% and 86%
  Population Mitotic Cells (%): 57.76% and 75.61%
  Population Normal (%): 99.76% and 100%
  Population Pyknosed Nuclei (%): 28.29% and 28.08%
  Population Tubulin-Different-Phenotype (%): 96.84% and 85%
  Total Cell Count: 411 and 146
[3]
  Population Apoptotic (%): 40.38% and 40%
  Population Fragmented Nuclei (%): 0.93% and 1.52%
  Population Healthy Nuclei (%): 89.44% and 80.81%
  Population Hoechst High Intensity Objects (%): 0.18% and 0%
  Population Membrane Permeable-Phenotype (%): 0.62% and 1.88%
  Population Mitochondria Different-Phenotype (%): 0.41% and 10%
  Population Mitotic Cells (%): 59.62% and 60%
  Population Normal (%): 99.82% and 100%
  Population Pyknosed Nuclei (%): 9.63% and 17.68%
  Population Tubulin-Different-Phenotype (%): 1.45% and 0.62%
  Total Cell Count: 541 and 198
[4]
  Population Apoptotic (%): 50% and 31.58%
  Population Fragmented Nuclei (%): 2.96% and 3.38%
  Population Healthy Nuclei (%): 68.34% and 70.95%
  Population Hoechst High Intensity Objects (%): 0.23% and 0%
  Population Membrane Permeable-Phenotype (%): 43% and 73.33%
  Population Mitotic Cells (%): 50% and 68.42%
  Population Normal (%): 99.77% and 100%
  Population Pyknosed Nuclei (%): 28.7% and 25.68%
  Population Tubulin-Different-Phenotype (%): 96.67% and 89.52%
  Total Cell Count: 440 and 148
[5]
  Population Apoptotic (%): 43.9% and 44.68%
  Population Fragmented Nuclei (%): 2.54% and 3.2%
  Population Healthy Nuclei (%): 89.11% and 83.14%
  Population Hoechst High Intensity Objects (%): 0%
  Population Membrane Permeable-Phenotype (%): 1.6% and 1.75%
  Population Mitochondria Different-Phenotype (%): 0.34% and 6.64%
  Population Mitotic Cells (%): 56.1% and 55.32%
  Population Normal (%): 100%
  Population Pyknosed Nuclei (%): 8.34% and 13.66%
  Population Tubulin-Different-Phenotype (%): 1.94% and 1.75%
  Total Cell Count: 983 and 344
[6]
  Population Apoptotic (%): 60.54% and 58.93%
  Population Fragmented Nuclei (%): 4.41% and 4.12%
  Population Healthy Nuclei (%): 68.57% and 62.94%
  Population Hoechst High Intensity Objects (%): 0.18% and 0%
  Population Membrane Permeable-Phenotype (%): 31.1% and 67.29%
  Population Mitotic Cells (%): 39.46% and 41.07%
  Population Normal (%): 99.82% and 100%
  Population Pyknosed Nuclei (%): 27.02% and 32.94%
  Population Tubulin-Different-Phenotype (%): 82.84% and 74.77%

## CN1CCN(c2nc3cc(C(F)(F)F)ccc3n3cccc23)CC1.O=C(O)/C=C\C(=O)O.O=C(O)/C=C\C(=O)O
[1]
  Population Apoptotic (%): 77% and 100%
  Population Fragmented Nuclei (%): 17% and 18%
  Population Healthy Nuclei (%): 75% and 73%
  Population Hoechst High Intensity Objects (%): 1% and 0%
  Population Membrane Permeable-Phenotype (%): 4% and 8%
  Population Mitochondria Different-Phenotype (%): 0% and 2%
  Population Mitotic Cells (%): 22% and 0%
  Population Normal (%): 98% and 99%
  Population Pyknosed Nuclei (%): 6% and 8%
  Population Tubulin-Different-Phenotype (%): 1% and 3%
  Total Cell Count: 266 and 111
[2]
  Population Apoptotic (%): 66% and 88%
  Population Fragmented Nuclei (%): 31% and 25%
  Population Healthy Nuclei (%): 53% and 68%
  Population Hoechst High Intensity Objects (%): 1% and 2%
  Population Membrane Permeable-Phenotype (%): 18% and 13%
  Population Mitochondria Different-Phenotype (%): 45% and 41%
  Population Mitotic Cells (%): 33% and 11%
  Population Normal (%): 98% and 97%
  Population Pyknosed Nuclei (%): 15% and 6%
  Population Tubulin-Different-Phenotype (%): 19% and 21%
  Total Cell Count: 218 and 135
[3]
  Population Apoptotic (%): 85% and 92%
  Population Fragmented Nuclei (%): 17% and 13%
  Population Healthy Nuclei (%): 73% and 77%
  Population Hoechst High Intensity Objects (%): 2% and 0%
  Population Membrane Permeable-Phenotype (%): 5% and 8%
  Population Mitochondria Different-Phenotype (%): 1% and 4%
  Population Mitotic Cells (%): 14% and 7%
  Population Normal (%): 97% and 99%
  Population Pyknosed Nuclei (%): 9%
  Population Tubulin-Different-Phenotype (%): 3% and 4%
  Total Cell Count: 300 and 136
[4]
  Population Apoptotic (%): 76% and 78%
  Population Fragmented Nuclei (%): 31% and 19%
  Population Healthy Nuclei (%): 57% and 71%
  Population Hoechst High Intensity Objects (%): 3%
  Population Membrane Permeable-Phenotype (%): 16% and 17%
  Population Mitochondria Different-Phenotype (%): 41% and 36%
  Population Mitotic Cells (%): 24% and 21%
  Population Normal (%): 96%
  Population Pyknosed Nuclei (%): 10% and 9%
  Population Tubulin-Different-Phenotype (%): 14% and 16%
  Total Cell Count: 244 and 156
[5]
  Population Apoptotic (%): 87% and 85%
  Population Fragmented Nuclei (%): 14% and 17%
  Population Healthy Nuclei (%): 77% and 75%
  Population Hoechst High Intensity Objects (%): 2% and 1%
  Population Membrane Permeable-Phenotype (%): 4% and 6%
  Population Mitochondria Different-Phenotype (%): 0% and 5%
  Population Mitotic Cells (%): 12% and 14%
  Population Normal (%): 97% and 98%
  Population Pyknosed Nuclei (%): 7%
  Population Tubulin-Different-Phenotype (%): 2% and 3%
  Total Cell Count: 447 and 187
[6]
  Population Apoptotic (%): 78% and 81%
  Population Fragmented Nuclei (%): 31% and 21%
  Population Healthy Nuclei (%): 52% and 67%
  Population Hoechst High Intensity Objects (%): 4% and 3%
  Population Membrane Permeable-Phenotype (%): 16% and 10%
  Population Mitochondria Different-Phenotype (%): 17% and 16%
  Population Mitotic Cells (%): 21% and 18%
  Population Normal (%): 95% and 96%
  Population Pyknosed Nuclei (%): 16% and 11%
  Population Tubulin-Different-Phenotype (%): 12% and 9%
  Total Cell Count: 299 and 202

— ChEMBL document CHEMBL5724801, “EUbOPEN Chemogenomics Library - Multiplex” (2024)
